# From paper PMC11544174 (Acta Pharmaceutica Sinica. B, 2024)
# Columns and labels:
# cytotoxicity = assay type: cell-based; details: human, HEp-2 cells
# In short: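 HEp-2 cells were grown in DMEM with 10% FBS. Test compounds were held as 50 mmol/L DMSO stocks at −20 °C and diluted into culture medium to final concentrations. Ribavirin served as positive control.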
# [1] = test system: respiratory syncytial virus (RSV); assay: cytopathic effect; assay type: cell-based, strain A2; details: human respiratory syncytial virus, HEp-2, read-out: IC50 ± SD (50% inhibition concentration), anti-RSV activity
# In short: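 Host cells were HEp-2 in DMEM with 10% FBS. RSV A2 stock was propagated in HEp-2 and titred by plaque assay. Test compounds were held as 50 mmol/L DMSO stocks at −20 °C and diluted into medium to final concentrations. Ribavirin served as positive control.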
smiles,measurement,setting,value
NC(=O)c1ncn([C@@H]2O[C@H](CO)[C@@H](O)[C@H]2O)n1 [Ribavirin],CC50,cytotoxicity,> 50 µM
same,IC50,[1],15 ± 1 µM
